pIC50: −log10 of the molar value. Each block holds one molecule with its values, some of them ahead of it.
Columns and labels:
Type in all cases: protein-complex assay
[1] = tested on: C/C(=C\COP(=O)(O)OP(=O)(O)O)CCc1ccc(-c2ccccc2)cc1; assay: Binding affinity for Farnesyltransferase
Outline: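 Continuous fluorimetric farnesylation assay with purified recombinant mammalian FTase and dansyl-GCVLS peptide as cosubstrate. FPP analogue or E,E-FPP supplied as a varied substrate in 52 mM Tris–HCl pH 7.0 with 5.8 mM DTT, MgCl₂, ZnCl₂ and 0.4% n-dodecyl-β-D-maltoside. Reaction started with enzyme; fluorescence (ex 350/em 486 nm) recorded for 300 s at 30 °C. Initial fluorescence rates were converted to velocities for Km.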

[2] = biological target: T1, Protein farnesyltransferase (Homo sapiens, UniProt P49354+P49356); assay: Inhibitory activity against mammalian protein-Farnesyltransferase at 10 uM
[3] = biological target: T1, Protein farnesyltransferase; assay: Inhibitory activity against mammalian protein-farnesyltransferase
Outline: (§1)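 Inhibition read in the continuous fluorescence assay with recombinant mammalian FTase and dansyl-GCVLS peptide at 30 °C for 300 s (ex 350/em 486 nm). Tris–HCl pH 7.0 buffer held DTT, MgCl₂, ZnCl₂ and 0.4% dodecyl maltoside. E,E-FPP was fixed while analogue amounts varied; farnesylation rate was measured for each.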

[4] = biological target: T1, Protein farnesyltransferase; assay: Inhibitory activity against mammalian protein-Farnesyltransferase; outline: as §1

Molecule: Protein farnesyltransferase (Homo sapiens) (from UniProt P49354+P49356)
Km [1]: 0.8 µM

pIC50 [2]: < 5.00
Molecule: C/C(=C\COP(=O)(O)OP(=O)(O)O)CCc1ccccc1-c1ccccc1

pIC50 [3]: 5.64
Molecule: C/C(=C\COP(=O)(O)OP(=O)(O)O)COCc1ccc(C(=O)c2ccccc2)cc1

pIC50 [4]: 5.27
Molecule: C/C(=C\COP(=O)(O)OP(=O)(O)O)CCc1ccc2ccccc2c1
